This is a sample that favours compounds with a hit; in the whole collection about 1% have one here.
ERp5 inh: ERp5 (human) disulfide isomerase inhibition. Q15084. ERp5 insulin aggregation, absorbance 650 nm, 90 min. inhibition, % at 9.99 µM. 0.05% of 350,000 active. AID 651711;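 active = mean replicate inhibition above about 25%, with every replicate also reaching it, limit read from the data, passing the limit was not always enough; inconclusive = only one of those two criteria met; inactive = neither criterion met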
CAL PDZ FP-1: CAL PDZ (human) peptide binding inhibition. inhibition, % at 24.9 µM. AID 602252. purified CAL PDZ, TMR-peptide fluorescence polarization, 1 h. 0.92% of 300,000 active;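 active = mean inhibition of at least 30% with at least half of replicates also reaching 30%; inconclusive = no clear call, values can overlap the other calls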;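 note: 0% = DMSO neutral control and 100% = excess unlabeled competitor peptide PRC23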
RAD52 anneal inh: blocks human RAD52 DNA annealing; 0.46% of 360,000 active; P43351; inhibition, % at 18.7 µM; AID 651710; recombinant RAD52 DNA annealing, FRET fluorescence;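 active = every replicate showing at least 50% inhibition; inconclusive = mean inhibition at least 50% but not in every replicate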
RAD54 inh: RAD54 (human) branch migration inhibition; RAD54 Holliday junction branch migration, FAM/BHQ fluorescence; inhibition, % at 10.4 µM; AID 602329; Q92698; 0.14% of 360,000 active;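 active = mean normalized replicate activity at least 40 and at least half of replicates scoring 40 or more; inconclusive = only one of the two criteria met; inactive = mean below 40 and under half of replicates reaching 40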;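 note: 0% = median of neutral control wells and 100% = median of positive control wells; inhibitors cause a drop in the FAM fluorescence signal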
CAL PDZ FP-2: inhibitors of human CAL PDZ peptide binding; purified CAL PDZ, TMR-peptide fluorescence polarization, 1 h; Q9HD26; inhibition, % at 20 µM; 0.02% of 330,000 active;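 active = highest replicate inhibition of at least 40%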;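 note: plate controls were DMSO neutral control wells for no effect and unlabeled competitor peptide control wells for full effect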
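Test system: tagged CAL PDZ domain / Buffer or medium: sodium phosphate/NaCl buffer pH 7.4 with TCEP, IgG, Thesit / Reagent: TMR-labelled reporter peptide T*-PRC34 bound in PDZ groove / Compound dosing: single point, 20 µM / Schedule: 1 h incubation at room temperature before polarization reading / Technique: fluorescence polarization (mP) / Benchmarks: unlabelled peptide, DMSO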
PDI turbidity: PDI (human) enzyme inhibition | PDI insulin aggregation turbidity, A650, 90 min | inhibition, % at 10 µM | 0.052% of 350,000 active | AID 588391;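 active = mean inhibition across replicates of 30% or more, whatever share of single replicates reach that level; inconclusive = mean inhibition below 30% while every single replicate reaches 30%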
Target sequence (P07237 whole entry, looked up): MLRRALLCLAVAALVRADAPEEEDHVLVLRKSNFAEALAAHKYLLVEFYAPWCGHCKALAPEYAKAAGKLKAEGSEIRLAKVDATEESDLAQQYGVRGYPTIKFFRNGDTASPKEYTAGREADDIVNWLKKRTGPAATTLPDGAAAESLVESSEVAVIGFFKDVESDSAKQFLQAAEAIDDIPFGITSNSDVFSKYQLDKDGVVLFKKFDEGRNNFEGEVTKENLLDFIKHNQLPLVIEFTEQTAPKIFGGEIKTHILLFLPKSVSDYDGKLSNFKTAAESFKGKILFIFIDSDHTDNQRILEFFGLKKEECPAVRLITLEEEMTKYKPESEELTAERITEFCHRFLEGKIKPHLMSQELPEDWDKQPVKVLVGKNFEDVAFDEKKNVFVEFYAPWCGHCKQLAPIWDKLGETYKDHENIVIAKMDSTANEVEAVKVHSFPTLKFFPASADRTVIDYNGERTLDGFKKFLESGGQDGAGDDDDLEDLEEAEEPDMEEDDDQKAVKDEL
DNA binder FP: DNA binding artifact in RAD52 counter-screen. shares compounds with RAD52 anneal inh. Salmon sperm DNA/acridine orange FP displacement. AC50, µM. 8% of 1,000 active. AID 652128;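 active = fitted half-maximal concentration for signal loss at or below twice the highest dose tested, in every separate run, actives reach about 64 µM in these data; inconclusive = runs disagree, or flat partial signal loss, or poor fit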
Active calls of the source: *; i = inactive; ? = inconclusive; nt = no result given.

SMILES	ERp5 inh	CAL PDZ FP-1	RAD52 anneal inh	RAD54 inh	CAL PDZ FP-2	PDI turbidity	DNA binder FP
CCOc1cccc2sc(N(CCN(C)C)C(=O)c3cc4ccccc4cc3OC)nc12	5	2	64*	23	-4	8	i
C[C@@H]1CN([C@H](C)CO)C(=O)Cc2cc(NC(=O)CCCCCC(=O)Nc3ccccc3N)ccc2O[C@@H]1CN(C)C(=O)NC1CCCCC1	5	nt	-1	0	nt	nt	nt
COc1cccc(NC(=O)CSc2nc3c(sc4ccccc43)c(=O)n2CCN(C)C)c1	2	2	74*	nt	-4	-4	i
Cc1cccc2sc(N(CCCN(C)C)C(=O)c3ccc(Cl)s3)nc12	1	5	57*	10	-2	-4	i
C[C@@H]1CN([C@@H](C)CO)C(=O)c2cc(NC(=O)C3CCCCC3)ccc2O[C@@H](C)CCCCO[C@@H]1CN(C)C(=O)c1ccccc1	1	nt	-10	16	nt	nt	nt
CCCCc1oc2ccccc2c1C(=O)c1cc(I)c(OCCN(CC)CC)c(I)c1	5	-1	50*	2	0	9	i
COc1ccc(-c2cc3nc(NCCCN(C)C)n(C)c(=O)c3s2)c(C)c1	5	nt	55*	33	nt	7	i
CCc1cc(C(=O)Nc2cc(S(=O)(=O)N(CC)CC)ccc2N2CCN(C)CC2)sc1C	1	9	89*	-1	1	-1	i
COc1cccc2sc(N(CCCN(C)C)C(=O)c3ccc(S(=O)(=O)N4CCc5ccccc5C4)cc3)nc12	3	-1	70*	17	-4	6	i
CC(=O)N(C)C[C@@H]1Oc2ncc(-c3cccnc3)cc2C(=O)N([C@@H](C)CO)C[C@@H]1C	0	nt	7	4	nt	nt	nt
CS(=O)(=O)c1cnc2c(-c3ccc(F)cc3)cnn2c1N	nt	2	nt	0	1	-12	nt
COc1ccccc1C#Cc1cnc2c(c1)C(=O)N([C@@H](C)CO)C[C@@H](C)[C@@H](CN(C)C(C)=O)O2	0	nt	1	0	nt	nt	nt
CN1CCN(CCCC(=O)c2ccc(C3CCCC3)cc2)CC1	1	-2	68*	nt	-1	-13	i
NCCNCCNCCN	1	0	94*	21	-1	5	i
Cc1ccc(SCC(=O)Nc2ccc3c(c2)C(=O)NC3=O)cc1	6	-10	-5	-3	-1	-1	nt
Nc1c(N(Cc2ccco2)C(=O)c2ccc(Cl)cc2)c(=O)[nH]c(=O)n1Cc1ccccc1	3	-3	-23	-9	0	19	nt
O=C(NCc1cccc(F)c1)C1CCC(=O)N(CCCN2CCOCC2)C1 (centres undefined)	4	1	-18	-4	5	1	nt
CCc1nc(N=C(N)N)nc2ccccc12	6	nt	63*	nt	nt	nt	i
O=C(Nc1ccc(Cl)cc1)N[C@@H]1CC[C@H](CCn2cc(Cc3ccccc3)nn2)O[C@@H]1CO	-2	nt	10	3	nt	nt	nt
COc1ccc2nc(C)cc(Nc3ccc(N4CCN(C)CC4)cc3)c2c1	1	-1	100*	98*	0	18	42µM*
COc1ccccc1Oc1ccc(-c2cnc3ccccc3n2)cc1[N+](=O)[O-]	5	3	-4	0	-1	-1	nt
COc1ccc(S(=O)(=O)Nc2ccc3c(c2)C(=O)N([C@@H](C)CO)C[C@@H](C)[C@@H](CN(C)C(=O)Nc2ccc4c(c2)OCO4)OCCCC[C@H](C)O3)cc1	3	nt	11	4	nt	nt	nt
CN1CCN(c2ccc(CNC[C@H]3O[C@@H](n4cnc5c(=O)[nH]c(N)nc54)[C@H](O)[C@@H]3O)c(F)c2)CC1	0	nt	82*	-5	nt	nt	i
COc1ccc(NC(=O)CCN2CCN(c3ccc(F)cc3)CC2)cc1	3	-4	-8	-6	-1	17	i
COCCCn1c(=N)c(C(N)=S)cc2c(=O)n3cccc(C)c3nc21	-4	-3	34	30	-2	2	nt
SMILES	ERp5 inh	CAL PDZ FP-1	RAD52 anneal inh	RAD54 inh	CAL PDZ FP-2	PDI turbidity	DNA binder FP
O=C1c2cccc(NCCNCCO)c2C(=O)c2cccc(NCCNCCO)c21	6	-8	63*	nt	2	-3	4µM*
COc1ccc(CNC(=O)Cn2cc([N+](=O)[O-])cn2)cc1	5	nt	-1	4	-1	14	nt
C[C@H](CO)N1C[C@H](C)[C@H](CN(C)S(=O)(=O)c2ccc(Cl)cc2)OCCCC[C@H](C)Oc2ccc(NC(=O)Nc3cccc4ccccc34)cc2C1=O	4	nt	5	8	nt	nt	nt
CN(C)CCCn1c(=S)[nH]c2sc3c(c2c1=O)CCCC3	-4	49*	97*	11	-1	-13	i
CCCC(=O)Nc1ccc2c(c1)C(=O)N(C)[C@H]1CC[C@H](CC(=O)NCc3ccccc3F)O[C@H]1CO2	nt	nt	nt	4	nt	nt	nt
Cc1cccc2nc(-c3ccccc3)c(-c3ccc(CN4CCC(c5nc6ccccc6[nH]5)CC4)cc3)nc12	3	nt	60*	nt	nt	nt	i
COc1cc2nc(N(CCCN(C)C)C(=O)c3ccc(S(=O)(=O)N4CCc5ccccc5C4)cc3)sc2cc1OC	14	-2	49	14	-2	5	nt
Cc1nc(Nc2nc(-c3ccccc3)cc(=O)[nH]2)nc2ccccc12	-2	-1	95*	13	-7	-5	i
Cc1noc(C)c1NC(=O)Nc1ccc2c(c1)C(=O)N([C@H](C)CO)C[C@H](C)[C@H](CN(C)S(=O)(=O)c1ccc(Cl)cc1)OCCCC[C@H](C)O2	-11	nt	-8	-5	nt	nt	nt
OC(CNCCc1ccc(Cl)cc1)COc1ccc2ccccc2c1 (centres undefined)	0	-7	53*	-5	-1	13	i
CC(C)NC(=O)N(C)C[C@@H]1OCCCC[C@@H](C)Oc2ccc(NS(=O)(=O)c3ccc(Cl)cc3)cc2C(=O)N([C@@H](C)CO)C[C@H]1C	1	nt	21	8	nt	nt	nt
CCN(CC)CCn1c2ccccc2c2nc3ccccc3nc21	-1	-2	89*	106*	0	4	i
O=C(Nc1ccncc1)C1CCN(S(=O)(=O)c2cccs2)CC1	-1	-3	4	nt	-2	-2	nt
Cc1noc(C)c1NC(=O)Nc1cccc2c1O[C@H](CN(C)Cc1ccncc1)[C@@H](C)CN([C@H](C)CO)C2=O	-3	nt	10	3	nt	nt	nt
C[C@@H]1CN([C@H](C)CO)C(=O)Cc2cc(NC(=O)C3CCCCC3)ccc2O[C@H]1CN(C)Cc1ccc(C(F)(F)F)cc1	-3	nt	5	4	nt	nt	nt
O=C(NCC1CCCO1)c1nnc(Cc2ccc(F)cc2)o1 (centres undefined)	-4	nt	53*	3	-1	-3	i
O=C(C[C@H]1CC[C@@H](NC(=O)Nc2ccc(C(F)(F)F)cc2)[C@@H](CO)O1)NCc1cc(F)cc(F)c1	1	nt	-3	4	nt	nt	nt
CO[C@H]1CN(C)C(=O)c2cc(NC(C)=O)ccc2OC[C@H](C)N(C(=O)C2CC2)C[C@@H]1C	1	nt	-4	6	nt	nt	nt
CN(C)CCCNC(=O)c1ccc(-c2cc3nc(NCc4cccnc4)n(C)c(=O)c3s2)cc1	1	nt	76*	35	nt	-9	i
Cc1ccc2nc(N(CCCN(C)C)C(=O)CN3C(=O)c4ccccc4C3=O)sc2c1	2	-3	62*	nt	-7	4	i
COc1ccc(NC(=O)Nc2ccc3c(c2)C(=O)N([C@H](C)CO)C[C@@H](C)[C@@H](CN(C)Cc2ccccc2)OCCCC[C@@H](C)O3)cc1	1	nt	49	-2	nt	nt	nt
CCN1CCN(CCNC(=O)c2ccc(/C=C3/Sc4ccccc4N(Cc4ccccc4C)C3=O)cc2)CC1	-1	-4	55*	1	-3	-3	i
CN(C)CCCNc1nc2cc(-c3cnn(C)c3)sc2c(=O)n1C	3	nt	59*	35	nt	-1	i

Compound activity (PubChem)
